L major viab: Leishmania major promastigote growth inhibition; Leishmania major promastigotes, resazurin fluorescence viability; inhibition, % at 10 µM; 200,000 tested, 9% active; AID 1063;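 also: promastigotes grown with compound for 44 hours at 28 °C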
Diaph inh CS: inhibits diaphorase or chemically oxidizes, flagging diaphorase assay artifacts. inhibition, % at 20 µM. diaphorase resazurin-to-resorufin fluorescence, NADH, 16 min; bacterial (C. kluyveri) enzyme, not human. 190,000 tested, 0.69% active;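 active = primary screen inhibition at 20 µM above a set limit, cut at about 50% in these data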;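 also: plate controls were DMSO with full reaction for no effect and wells lacking NADH for full effect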
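Detection: fluorescence of resorufin formed from resazurin, Ex 544/Em 590 nm; test system: Clostridium kluyveri diaphorase enzyme; amount: 0.14 U/mL diaphorase, enzyme working solution; times: 16-min room-temperature incubation before reading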
WT yeast gro inh: growth inhibition of WT yeast, mitochondrial fusion screen | 190,000 tested, 2.1% active | mitochondrial fusion phenotypic screen, WT strain | inhibition, % at 10 µM; in the data active = inhibition above about 58%; tested in S. cerevisiae
G6PDH CS: counter-screen for G6PDH assay hits: L. mesenteroides G6PDH inhibition; Purified L. mesenteroides G6PDH, diaphorase/resazurin coupled fluorescence, 45 min; inhibition, % at 5 µM; 200,000 tested, 0.12% active; AID 1020
Diaph act CS: diaphorase activation or chemical reduction counter-screen. activation factor at 20 µM. Diaphorase/resazurin coupled assay, resorufin fluorescence, 16 min; active compounds read high; 1 = vehicle wells, 0 = NADH-free wells. 190,000 tested, 0.005% active;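 active = diaphorase activity raised at least twofold by the compound at 20 µM; inactive = activation factor below 2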
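Material: Purified diaphorase enzyme from Clostridium kluyveri | Buffer or medium: 50 mM HEPES pH 7.4 with 4.542 mM MgCl2, 0.005% Tween 20 | Times: 16 min enzyme reaction, ambient temperature | Signal: Red resorufin fluorescence at 544/590 nm excitation/emission | Measure: Increased resorufin signal from activators or reducing compounds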
* marks the source's active call; other numbers are inactive results; . = no result shown. This is a sample that favours compounds with a hit; in the whole collection about 11% have one here. Rule as the data show it, unless noted: active = inhibition above about 50%; inactive = the rest.

SMILES	L major viab	Diaph inh CS	WT yeast gro inh	G6PDH CS	Diaph act CS
CCCCc1nc2ccccc2c(=O)n1-c1ccccc1[N+](=O)[O-]	5.8	16.7	8.0	2.0	0.8
COc1ccccc1CCNC1CCCC(C)C1 (stereo unspecified)	10.0	3.7	-6.1	5.6	1
Cc1nc2ccccc2c(=O)n1-c1ccc(Br)cc1[N+](=O)[O-]	-6.4	69.8*	2.5	9.0	0.3
Clc1ccc(COC(Cn2ccnc2)c2ccc(Cl)cc2Cl)cc1 (stereo unspecified)	98.3*	-3.6	82.8	6.2	1
CC(C)c1ccc(C2N3CCCN23)cc1 (stereo unspecified)	-8.5	-3.3	-4.9	2.2	1
Cc1cc(N2CCCCC2)ccc1C=C1C(=O)N(C)C(=S)N(C)C1=O	99.5*	29.5	9.2	0.8	0.7
Cc1ccsc1C(=O)C1CCCN(Cc2ccn[nH]2)C1 (stereo unspecified)	6.2	-12.0	-4.8	9.9	1.1
CC12CN3CCN(CC(C3)C1O)C2 (stereo unspecified)	-1.2	-1.5	0.4	13.1	1
O=C(c1ccc2c(c1)OCO2)C1CCCN(Cc2ccccn2)C1 (stereo unspecified)	-5.3	-9.2	-3.7	8.9	1.1
CCCOP(=O)(OCCC)C(NC(=O)c1ccccc1)=C(Cl)Cl	-2.0	3.1	-1.3	-4.7	1
CCN(CC)c1ccc(N=Cc2c(O)n(-c3cc(OC)ccc3OC)c(=O)[nH]c2=O)cc1	20.9	41.4	3.2	12.2	0.6
Cc1ccc(C2=CCNCC2)cc1	-12.4	-3.8	-7.5	-2.8	1
O=P(NC(c1ccccc1)c1ccccc1)(Oc1ccccc1)Oc1ccccc1	0.8	9.8	9.8	-5.7	0.9
CN1C(=O)C(=Cc2ccccc2Oc2ccc(Cl)cc2)C(=O)N(C)C1=O	62.2*	5.6	-4.8	15.2	0.9
O=c1c2ccccc2[se]n1-c1ccccc1	-3.7	70.4*	96.6*	11.4	0.3
COc1ccc(CCNCc2sccc2C)cc1OC	15.9	6.4	12.8	9.8	0.9
Nc1c(C(=O)NC2CCCC2)c2nc3ccccc3nc2n1CC1CCCO1 (stereo unspecified)	50.7*	36.7	50.2	24.9	0.6
CC(C)OCCCNC(=O)c1c(N)n(Cc2cccs2)c2nc3ccccc3nc12	17.9	37.0	13.4	24.1	0.6
COc1ccc(C(=O)C2CCCN(C3CSCCSC3)C2)c(C)c1 (stereo unspecified)	97.2*	20.8	21.0	15.3	0.8
O=[N+]([O-])c1ccc(N2CCCC2)c(F)c1Br	36.5	16.8	0.5	-0.3	0.8
O=c1[nH]c(=O)n(C2CCCCC2)c(O)c1C1NCCc2ccccc21 (stereo unspecified)	-8.4	-4.6	10.7	-0.9	1
O=[N+]([O-])c1cc(F)c(N2CCCC2)cc1N1CCNCC1	25.9	-0.7	9.4	8.3	1
Cc1cc(C)c(-n2c(O)c(/C=N/N3CCCCC3c3cccnc3)c(=O)[nH]c2=O)c(C)c1 (stereo unspecified)	3.5	10.4	-12.3	-7.2	0.9
c1ccc(Cn2ccnc2)cc1	-8.4	-3.9	1.2	5.3	1
CN1CCN(c2cc(N3CCCCCC3)c(F)cc2[N+](=O)[O-])CC1	98.7*	20.2	16.8	2.2	0.8
SMILES	L major viab	Diaph inh CS	WT yeast gro inh	G6PDH CS	Diaph act CS
Clc1ccc(CSC(Cn2ccnc2)c2ccc(Cl)cc2Cl)cc1 (stereo unspecified)	98.8*	9.4	83.8	8.5	0.9
C=CCn1c(=O)c(C=Nc2cccnc2Cl)c(O)n(CCCC)c1=O	-4.2	16.4	-1.0	-1.2	0.8
CC(C)NCC(O)c1ccc(C2CCCC2)cc1 (stereo unspecified)	91.8*	1.4	-18.5	10.0	1
O=C(c1ccc(N2CC3CC(C2)c2cccc(=O)n2C3)c([N+](=O)[O-])c1)N1CCCCC1 (stereo unspecified)	54.9*	7.8	-24.5	0.1	0.9
C=C1C[C@@H]2[C@H](CC[C@]3(C)C(=O)CC[C@@H]23)[C@@]2(C)C=CC(=O)C=C12	.	1.3	12.9	8.7	1
Nc1ccc(C2(c3ccc(N)cc3)CN3CCC2CC3)cc1	-2.3	-1.4	-3.0	3.4	1
CCCCc1nc2ccccc2c(=O)n1-c1ccc(Cl)cc1[N+](=O)[O-]	-3.6	35.7	64.2*	9.5	0.6
CCCCN1CCC(O)(c2ccccc2)C(C(=O)c2ccccc2)C1 (stereo unspecified)	97.2*	-4.5	-8.0	-1.5	1
Cc1ccccc1Cc1c(C)nc2nc(SCC(=O)N3CCC4(CC3)OCCO4)nn2c1C	72.5*	7.0	2.2	-0.5	0.9
CCCCCn1c(=O)c(C(=O)Nc2ccccc2S(N)(=O)=O)c(O)c2ccccc21	95.5*	.	76.6*	11.1	.
CN1CCN(C(=O)COc2ccc(S(=O)(=O)NCc3ccccc3)cc2Cl)CC1	27.6	13.7	13.6	-9.6	0.9
CSc1ccc(C(=O)C2CCCN(Cc3cc4ccccc4[nH]3)C2)cc1 (stereo unspecified)	87.7*	-7.0	66.2*	4.5	1.1
Oc1cccc(/C=N/NP(=S)(c2ccccc2)c2ccccc2)c1	83.1*	32.9	15.5	2.4	0.7
Cc1ccc(Cc2c(C)nc3nc(SCC(=O)N4CCC5(CC4)OCCO5)nn3c2C)cc1	1.3	10.1	-7.9	2.7	0.9
O=C(COc1ccc(Cl)cc1Cl)N1CCN(C/C=C/c2ccccc2)CC1	88.7*	6.5	-8.9	-0.3	0.9
CCOc1ccccc1C1SCC(=O)Nc2c1c(=O)[nH]n2C(CC)CC (stereo unspecified)	-1.4	8.4	-7.7	8.9	0.9
CCCCCSc1cc(OC)c(CCN)cc1OC	91.7*	-21.9	14.8	0.3	1.2
CCN(CC)CCCN=C(C)c1c(O)n(-c2ccc(C)cc2)c(=O)[nH]c1=O	1.4	5.5	10.6	13.0	0.9
CCCCn1c(O)c(C(C)=NC(Cc2c[nH]c3ccccc23)C(=O)OC)c(=O)[nH]c1=O (stereo unspecified)	99.2*	16.1	8.7	-9.8	0.8
C=CCn1c(O)c(C(CC)=NCCC2=CCCCC2)c(=O)[nH]c1=O	5.2	19.5	-13.8	-0.1	0.8
O=C(N/N=C/c1c(O)n(CCC2=CCCCC2)c(=S)[nH]c1=O)c1ccccc1	-8.1	10.2	4.0	0.7	0.9
N=c1sccn1Cc1ccc(Cl)cc1Cl	65.7*	-7.4	6.8	7.4	1.1
CCCCCCn1c(O)c(C(C)=NC)c(=O)[nH]c1=O	0.4	12.1	5.5	10.7	0.9
CN1CCN(c2ccc(NC(=O)Oc3ccccc3)cc2)CC1	9.0	7.9	-10.9	0.9	0.9
FC(F)(F)c1ccc(CN2CCNCC2)cc1	95.6*	2.2	-5.8	10.9	1
CCN(CC)C(=O)c1ccc(NC(=O)COc2ccccc2F)cc1	-6.1	6.0	0.9	12.1	0.9
CCN(CC)c1ccc(CN2CC=C(c3ccc(F)cc3)CC2)cc1	95.7*	10.3	52.2	8.1	0.9
